The source made the active and inactive calls. No cut-off for these calls is given here.
How the values were obtained:
Homo sapiens = species: Homo sapiens; assay: Inhibition of P-glycoprotein using taxol as substrate
[1] = AUC (0 to infinity) in dog at 7.5 mg/kg, po; assay type: ADME, organism-based, Canis lupus familiaris; set-up: time infinity, dose 7.5 mg/kg, route oral; details: plasma
Outline: (§1)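 Drug–drug interaction study in dogs, n = 3. The booster was given orally at 7.5 mg/kg as a PEG400 solution, 5 min before oral darunavir at 30 mg/kg. Darunavir plasma Cmax and AUC0–∞ were measured, with fold increase calculated against darunavir dosed alone.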

[2] = Cmax in dog at 7.5 mg/kg, po; assay type: ADME, organism-based, Canis lupus familiaris; set-up: dose 7.5 mg/kg, route oral; details: in vivo; outline: as §1
Canis familiaris [3] = assay: Enhancement of darunavir AUC (0 to infinity) in dog at 7.5 mg/kg, po administered 5 mins prior to darunavir co-administration; assay type: ADME, organism-based, Canis lupus familiaris; set-up: dose 7.5 mg/kg, route oral; details: in vivo
Canis familiaris [4] = assay: Enhancement of darunavir Cmax in dog at 7.5 mg/kg, po administered 5 mins prior to darunavir co-administration; assay type: ADME, organism-based, Canis lupus familiaris; set-up: dose 7.5 mg/kg, route oral; details: in vivo
[5] = Drug metabolism in dog hepatocytes at 2 uM after 2 hrs; assay type: ADME, cell-based, Canis lupus familiaris, Hepatocyte; details: read-out: Drug metabolism
[6] = Absolute oral bioavailability in dog at 10 mg/kg administered as single dose; assay type: ADME, organism-based, Canis lupus familiaris; details: in vivo
Outline: (§2)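 Single oral dose of 10 mg/kg given to rats and dogs, n = 3 per species. Plasma Cmax, Tmax, AUC0–∞ and absolute oral bioavailability were derived from the plasma profiles.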

[7] = AUC (0 to infinity) in dog at 10 mg/kg, po administered as single dose; assay type: ADME, organism-based, Canis lupus familiaris; set-up: time infinity, dose 10 mg/kg, route oral; details: plasma; outline: as §2
[8] = Tmax in dog at 10 mg/kg, po administered as single dose; assay type: ADME, organism-based, Canis lupus familiaris; set-up: dose 10 mg/kg, route oral; details: in vivo; outline: as §2
[9] = Cmax in dog at 10 mg/kg, po administered as single dose; assay type: ADME, organism-based, Canis lupus familiaris; set-up: dose 10 mg/kg, route oral; details: in vivo; outline: as §2
[10] = Absolute oral bioavailability in rat at 10 mg/kg administered as single dose; assay type: ADME, organism-based; details: in vivo; outline: as §2
[11] = AUC (0 to infinity) in rat at 10 mg/kg, po administered as single dose; assay type: ADME, organism-based; set-up: time infinity, dose 10 mg/kg, route oral; details: plasma
[12] = Tmax in rat at 10 mg/kg, po administered as single dose; assay type: ADME, organism-based; set-up: dose 10 mg/kg, route oral; details: in vivo; outline: as §2
[13] = Cmax in rat at 10 mg/kg, po administered as single dose; assay type: ADME, organism-based; set-up: dose 10 mg/kg, route oral; details: in vivo; outline: as §2
[14] = Efflux ratio of apparent permeability of the compound from basal to apical to apical to basal side of human Caco2 cells at 10 uM at pH 7.4 after 60 mins; assay type: ADME, cell-based; details: Caco-2, pH 7.4
Outline: (§3)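 Caco-2 monolayers; test compound at 10 µM; apparent permeability measured in secretory and absorptive directions at pH 5.5 and at pH 7.4, read after 60 min incubation; transport polarity taken as P_secretory/P_absorptive.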

[15] = Efflux ratio of apparent permeability of the compound from basal to apical to apical to basal side of human Caco2 cells at 10 uM at pH 5.5 after 60 mins; assay type: ADME, cell-based; details: Caco-2, pH 5.5; outline: as §3
[16] = Apparent permeability across human Caco2 cells at 10 uM at pH 7.4 after 60 mins; assay type: ADME, cell-based; details: Caco-2, pH 7.4
Outline: (§4)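 Caco-2 monolayers were exposed to compound at 10 µM and sampled after 60 min of incubation, at pH 5.5 or pH 7.4. Apparent permeability was measured in the absorptive and secretory directions, with efflux expressed as the secretory/absorptive ratio.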

[17] = Apparent permeability across human Caco2 cells at 10 uM at pH 5.5 after 60 mins; assay type: ADME, cell-based; details: Caco-2, pH 5.5; outline: as §4
Cytochrome P450 3A4 = Cytochrome P450 3A4 (Homo sapiens, UniProt P08684); assay: Inhibition of CYP3A4 in human liver microsomes using midazolam as substrate after 10 mins by LC/MS/MS analysis
Sequence of Cytochrome P450 3A4 (P08684 whole entry): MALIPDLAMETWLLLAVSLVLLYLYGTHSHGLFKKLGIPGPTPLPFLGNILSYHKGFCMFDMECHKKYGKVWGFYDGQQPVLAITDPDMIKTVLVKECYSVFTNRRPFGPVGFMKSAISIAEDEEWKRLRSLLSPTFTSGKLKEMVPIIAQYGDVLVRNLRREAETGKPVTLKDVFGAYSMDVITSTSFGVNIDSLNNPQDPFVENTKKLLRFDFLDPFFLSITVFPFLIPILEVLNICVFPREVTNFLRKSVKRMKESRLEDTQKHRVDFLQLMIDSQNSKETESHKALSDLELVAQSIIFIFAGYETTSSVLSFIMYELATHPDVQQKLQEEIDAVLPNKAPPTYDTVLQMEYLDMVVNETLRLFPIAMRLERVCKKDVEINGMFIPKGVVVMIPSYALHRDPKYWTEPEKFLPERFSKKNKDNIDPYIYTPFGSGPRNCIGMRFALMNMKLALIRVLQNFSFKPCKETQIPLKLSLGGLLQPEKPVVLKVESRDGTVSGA

[18] = test system: Human immunodeficiency virus 1; assay: Antiviral activity against wild type HIV1 3B infected in human MT4 LTR-EGFP cells by EGFP reporter gene assay; assay type: functional, organism-based; details: Human immunodeficiency virus 1, 3B

| SMILES | inhibition (Homo sapiens) | AUC(0-inf) [1] [ng·h/mL] | Cmax [2] [ng/mL] | fold change (FC) (Canis familiaris [3]) | fold change (FC) (Canis familiaris [4]) | metabolised at 2 h, 2 µM [5] [%] | bioavailability [6] [%] | AUC(0-inf) [7] [ng·h/mL] | Tmax [8] [h] | Cmax [9] [ng/mL] | bioavailability [10] [%] | AUC(0-inf) [11] [ng·h/mL] | Tmax [12] [min] | Cmax [13] [ng/mL] | efflux ratio at 1 h, 10 µM [14] | efflux ratio at 1 h, 10 µM [15] | Papp at 1 h, 10 µM [16] [×10⁻⁶ cm/s] | Papp at 1 h, 10 µM [17] [×10⁻⁶ cm/s] | IC50 (Cytochrome P450 3A4) [nM] | EC50 [18] [µM] |
| --- | --- | --- | --- | --- | --- | --- | --- | --- | --- | --- | --- | --- | --- | --- | --- | --- | --- | --- | --- | --- |
| CC(C)CN(C[C@@H](O)[C@H](Cc1ccccc1)NC(=O)OCc1cncs1)C(=O)c1ccc2nc(N)sc2c1 | Active | 6480 | 2300 | 4.7 | 1.8 | 12 | 1.37 | 200 | 1 | 140 | 0.82 | 10 | 30 | 10 | 22 | 26 | 1.2 | 0.52 | 19 | 76 |
| CCN(C)c1nc2ccc(C(=O)N(CC(C)C)C[C@@H](O)[C@H](Cc3ccccc3)NC(=O)OCc3cncs3)cc2o1 | – | 2000 | 610 | 5 | 2 | – | 81 | 2240 | 0.5 | 1010 | 44 | 970 | 60 | 240 | – | – | 11 | 10 | – | 71 |
| CC(C)CN(C[C@@H](O)[C@H](Cc1ccccc1)NC(=O)OCc1cncs1)C(=O)c1ccc2ncsc2c1 | – | 7070 | 2100 | 4.8 | 2 | – | 97 | 2240 | 1 | 5200 | 107 | 7800 | 30 | 2800 | 3.6 | 2 | 9.8 | 11 | 23 | 95 |
